# Compound activity (PubChem BioAssay)
# KCNK3 block: human KCNK3 channel inhibitors, primary screen, CHO cells, FluxOR thallium flux, B-score | FluxOR fluorescence; hits give low values | B-score at 10 µM | AID 602410, 2012 | 0.84% of 340,000 active | Potassium channel subfamily K member 3 (Homo sapiens), O14649;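 active = B-score under library mean minus 4 SD, starting fluorescence ratio at most library mean plus 5 SD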;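 also: more negative B-score means stronger inhibition of thallium flux through KCNK3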
# KCNK9 inh: KCNK9 potassium channel inhibitors, primary screen, HEK293 cells, thallium flux; Potassium channel subfamily K member 9 (Homo sapiens), Q9NPC2; FluxOR thallium flux fluorescence; hits give low values; B-score at 10 µM; 1.2% of 310,000 active;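 active = ratio B-score over 3 SD below the library mean, with starting fluorescence within 5 SD of its mean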;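 also: negative B-score means less thallium flux so channel inhibition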
# Cl transport mod: KCC2 cotransporter modulators, thallium flux, primary screen, cell-based, HEK293 KCC2, FluoZin-2 fluorescence, MLSMR; Solute carrier family 12 member 5 (Homo sapiens), Q9H2X9; KCC2 cells, thallium flux FluoZin-2 fluorescence; B-score of Tl+ flux slope (higher = more flux/activation; lower = inhibition) at 10 µM; 2.2% of 190,000 active; AID 1456, 2008;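 active = thallium flux slope and its plate-corrected score both differing from the plate sample mean at a set confidence after two filtering rounds, in either direction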;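 also: slope of fluorescence scaled to starting intensity during 10 to 20 s after thallium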
# KCNQ1 block: inhibitors of human KCNQ1 channel, primary screen, cell-based, thallium flux, high-throughput; Potassium voltage-gated channel subfamily KQT member 1 (Homo sapiens), P51787; CHO-K1 KCNQ1, FluxOR thallium flux fluorescence; hits give high values; 1.3% of 310,000 active; AID 2642, 2010; B-score at 10 µM;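 active = compounds whose thallium flux B-score, printed positive for inhibition, exceeds three library SD while starting fluorescence stays within three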;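 also: channel opened by potassium depolarization with thallium stimulus after 20 min compound exposure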
# Target sequence (P51787 whole entry, looked up): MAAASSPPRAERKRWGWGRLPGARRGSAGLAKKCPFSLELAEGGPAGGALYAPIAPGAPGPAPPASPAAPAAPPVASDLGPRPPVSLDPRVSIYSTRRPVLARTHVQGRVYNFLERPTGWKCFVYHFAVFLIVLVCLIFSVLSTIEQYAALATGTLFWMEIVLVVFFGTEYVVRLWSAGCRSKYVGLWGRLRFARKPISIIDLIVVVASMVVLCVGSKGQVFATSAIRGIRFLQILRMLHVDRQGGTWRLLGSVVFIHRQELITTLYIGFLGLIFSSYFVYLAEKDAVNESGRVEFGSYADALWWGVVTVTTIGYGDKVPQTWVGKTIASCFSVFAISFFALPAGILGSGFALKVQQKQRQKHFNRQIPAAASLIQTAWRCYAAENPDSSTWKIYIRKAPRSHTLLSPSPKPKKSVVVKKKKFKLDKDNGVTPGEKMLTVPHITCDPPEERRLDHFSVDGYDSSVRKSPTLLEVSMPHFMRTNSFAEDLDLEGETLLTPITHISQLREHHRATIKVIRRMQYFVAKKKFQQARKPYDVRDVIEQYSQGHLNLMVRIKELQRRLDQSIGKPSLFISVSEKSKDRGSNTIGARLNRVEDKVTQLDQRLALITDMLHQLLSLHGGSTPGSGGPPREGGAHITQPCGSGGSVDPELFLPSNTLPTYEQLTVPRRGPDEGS
# KCNQ1 act: potentiators or activators of KCNQ1 channel, primary screen, cell-based, thallium flux, high-throughput; Potassium voltage-gated channel subfamily KQT member 1 (Homo sapiens), P51787; 0.35% of 310,000 active; CHO-K1 KCNQ1, thallium flux FluxOR fluorescence; hits give high values; B-score at 10 µM;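 active = fluorescence ratio B-score, a plate-corrected score, at least three library SD, with initial intensity B-score within 5 SD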
#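 assay system = CHO-K1 cells stably expressing KCNQ1 | medium = assay buffer, equal DMSO in all wells | timing = 37 °C overnight plating, 90-min dark dye load, 20-min compound pretreatment | measured by = kinetic FluxOR thallium fluorescence, 10-s 1-Hz baseline, 110-s post-stimulus read | measure = fluorescence change relative to baseline, converted to B score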
# hERG rescue: hERG rescue from dofetilide block, primary screen, cell-based, CHO-hERG, FluxOR thallium flux, dofetilide IC70; Voltage-gated inwardly rectifying potassium channel KCNH2 (Homo sapiens), Q12809; dofetilide IC70 present; activation (rescue from dofetilide block), less the hit threshold, % at 10 µM; 0.51% of 310,000 active; AID 1511, 2009;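 active = activation above the mean of controls blocked by dofetilide plus 5 SD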;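 also: thallium influx through hERG after potassium depolarization seen as dye fluorescence rise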
# KCNK9 inh conf: KCNK9 potassium channel inhibitors, confirmation, HEK293 cells, thallium flux, duplicate. 43% of 4,900 active. shares compounds with KCNK9 inh. inhibition, % at 10 µM. AID 492992, 2010. FluxOR thallium flux fluorescence;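 active = thallium signal inhibited by more than 5 SD of the compound-free buffer control wells, on both duplicate plates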;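 also: 0% = assay buffer control wells without compound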
# Kir2-1 spec: mouse Kir2.1 channel inhibition, confirmation, selectivity assay for KCNK9 modulator project, cell-based, HEK293, thallium flux. Kir2.1 cells, FluxOR thallium flux fluorescence. 4% of 4,900 active. shares compounds with KCNK9 inh. inhibition, % at 10 µM;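 active = thallium signal drop more than 5 SD beyond the mean of the no-compound control wells, seen in both duplicate plates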;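 also: signal is fluorescence rise after thallium addition divided by baseline fluorescence; plate controls were assay buffer only for no effect and full block by chlorpromazine control for full effect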
# HEK293 Tl ctr: thallium flux in non-induced HEK293 cells, confirmation, counter-screen for KCNK9 inhibitor project, cell-based, second counter screen, non-induced KCNK9-HEK293 | inhibition, % at 10 µM | FluxOR thallium flux | 40% of 4,900 active | shares compounds with KCNK9 inh;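 active = thallium signal drop beyond 5 SD of the untreated control mean, on both duplicate plates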;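 also: plate controls were buffer only IC0 wells for no effect and SID17386958 at its maximal inhibitory level for full effect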
# KCNK3 inh conf: retest of human KCNK3 channel inhibitors, confirmation, CHO cells, FluxOR thallium flux, triplicate; shares compounds with KCNK3 block; FluxOR fluorescence; 0% buffer, 100% carvedilol maximal block; ratio percent of control, % at 10 µM; 99% of 2,400 active; AID 651638, 2012;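 active = ratio percent of control, averaged over triplicates, above buffer control mean plus 5 SD, cut at about 64% in these data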;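 also: ratio is the fluorescence rise from min to max over baseline after thallium stimulus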
# KCNK3 uninduced: thallium flux inhibition in non-induced cells, primary screen, counter-screen for KCNK3 inhibitor project, cell-based, non-induced KCNK3 line, FluxOR thallium, triplicate | thallium flux ratio (lower = more inhibition) at 10 µM | 40% of 2,400 active | AID 651747, 2012 | shares compounds with KCNK3 block | non-induced KCNK3 parental cells; hits give low values;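 active = thallium flux ratio, averaged over three wells, more than 5 SD below the buffer control mean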;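 also: host cells are CHO cells without KCNK3 induction; ratio is peak minus trough fluorescence over baseline then normalized to buffer controls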
# Numbers without * were called inactive; i = inactive; nt = no result shown. An excerpt weighted towards active compounds, which were near 4.1% of everything screened.
SMILES,KCNK3 block,KCNK9 inh,Cl transport mod,KCNQ1 block,KCNQ1 act,hERG rescue,KCNK9 inh conf,Kir2-1 spec,HEK293 Tl ctr,KCNK3 inh conf,KCNK3 uninduced
CSc1nsc(SC)c1C(=O)Nc1ccc(C(C)(C)C)cc1,-13*,-14*,0.39,i,i,-2,53%*,i,28%*,112*,i
CCCCCOc1ccc(Br)cc1/C(C)=N/NC1=NCCN1,-11*,-11*,-0.74,i,i,-22,41%*,66%*,i,105*,0.13*
COc1ccccc1NC(=O)c1ccc(NC(=O)CN(C)Cc2ccccc2F)cc1,-11*,-9.1*,-1.9,i,i,-21,36%*,i,i,97*,i
COc1ccc(/C=N/NC(=O)c2ccccc2OCc2ccccc2)c(OC)c1,-12*,-21*,nt,11*,i,-20,72%*,i,i,126*,0.14*
COCCn1c(-c2ccc(Cl)cc2)cnc1SCC(=O)NCc1cccs1,i,nt,-0.91,nt,nt,nt,nt,nt,nt,nt,nt
CCOC(=O)N1CCN(c2nc(-c3cccs3)nc3ccccc23)CC1,-10*,-8.9*,nt,i,i,-6,i,i,i,104*,0.15*
CC(C)C(C)(C#N)NC(=O)COC(=O)C1CCN(S(=O)(=O)c2ccc3c(c2)OCCO3)CC1 (stereo not drawn),i,nt,nt,nt,nt,nt,nt,nt,nt,nt,nt
COc1ccccc1/C=C(/CC(=O)NCc1ccc2c(c1)OCO2)c1nc2ccccc2s1,-9.3*,-12*,-1.6,i,i,-6,56%*,i,29%*,125*,0.14*
NC(=O)C1(N2CCCCC2)CCN(c2nc(-c3ccccc3)cs2)CC1,i,i,-1.6,i,i,-14,nt,nt,nt,nt,nt
CC(=O)Nc1cccc(OCc2c(F)cccc2Cl)c1,i,i,-0.82,i,i,-3,nt,nt,nt,nt,nt
O=C(N/N=C/C1=C(N2CCOCC2)C(=C\c2ccccc2)/CC1)Nc1ccccc1,i,i,-0.89,i,i,-5,nt,nt,nt,nt,nt
O=C(Cn1c(-c2ccccc2)noc1=O)Nc1ccc(S(=O)(=O)N2CCOCC2)cc1,i,i,-0.62,i,i,-9,nt,nt,nt,nt,nt
Cc1nc(NCc2ccccn2)c2c3c(sc2n1)CCCC3,i,i,-2.4,i,i,-7,i,i,i,nt,nt
